Measurements reported in ChEMBL document CHEMBL5376013, “Design, synthesis and biological evaluation of novel morpholinopyrimidine-5-carbonitrile derivatives as dual PI3K/mTOR inhibitors” (RSC Med Chem, 2024).

Columns and labels:
Format in all cases: functional
Details in all cases: read-out: GI
SF-268 = experiment: Antitumor activity against human SF-268 cells assessed as growth inhibition at 10 uM relative to control
Outline: (§1)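 After drug addition, plates were incubated 48 h at 37 °C under 5% CO2. Adherent cells were fixed with cold TCA (10% final, 60 min, 4 °C) and suspension cells with 16% final TCA. Staining used 0.4% SRB in 1% acetic acid, solubilized in 10 mM trizma, read at A515. Percent growth was calculated from time-zero, control and treated absorbances.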

NCI-H522 = experiment: Antitumor activity against human NCI-H522 cells assessed as growth inhibition at 10 uM relative to control; outline: as §1
COLO 205 = experiment: Antitumor activity against human COLO 205 cells assessed as growth inhibition at 10 uM relative to control; outline: as §1
NCI-H322M = experiment: Antitumor activity against human NCI-H322M cells assessed as growth inhibition at 10 uM relative to control; outline: as §1
IGROV-1 = experiment: Antitumor activity against human IGROV-1 cells assessed as growth inhibition at 10 uM relative to control; outline: as §1
DU-145 = experiment: Antitumor activity against human DU-145 cells assessed as growth inhibition at 10 uM relative to control; outline: as §1
ACHN = experiment: Antitumor activity against human ACHN cells assessed as growth inhibition at 10 uM relative to control; outline: as §1
NCI-H226 = experiment: Antitumor activity against human NCI-H226 cells assessed as growth inhibition at 10 uM relative to control; outline: as §1
UACC-257 = experiment: Antitumor activity against human UACC-257 cells assessed as growth inhibition at 10 uM relative to control
Outline: (§2)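 Drug exposure 48 h at 37 °C, 5% CO2. Adherent cells fixed with cold TCA (10% final), suspension cells with TCA (16% final). Stained with 0.4% SRB in 1% acetic acid, dissolved in 10 mM Tris, A515. Growth relative to time-zero and untreated control.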

KM12 = experiment: Antitumor activity against human KM12 cells assessed as growth inhibition at 10 uM relative to control; outline: as §1
CAKI-1 = experiment: Antitumor activity against human CAKI-1 cells assessed as growth inhibition at 10 uM relative to control; outline: as §1
NCI-H460 = experiment: Antitumor activity against human NCI-H460 cells assessed as growth inhibition at 10 uM relative to control; outline: as §1
OVCAR-4 = experiment: Antitumor activity against human OVCAR-4 cells assessed as growth inhibition at 10 uM relative to control; outline: as §1
UO-31 = experiment: Antitumor activity against human UO-31 cells assessed as growth inhibition at 10 uM relative to control; outline: as §2
SNB-75 = experiment: Antitumor activity against human SNB-75 cells assessed as growth inhibition at 10 uM relative to control; outline: as §2
PC-3 = experiment: Antitumor activity against human PC-3 cells assessed as growth inhibition at 10 uM relative to control; outline: as §1
MDA-MB-231 = experiment: Antitumor activity against human MDA-MB-231 cells assessed as growth inhibition at 10 uM relative to control; outline: as §1
SK-MEL-5 = experiment: Antitumor activity against human SK-MEL-5 cells assessed as growth inhibition at 10 uM relative to control; outline: as §2
EKVX = experiment: Antitumor activity against human EKVX cells assessed as growth inhibition at 10 uM relative to control; outline: as §1
SW-620 = experiment: Antitumor activity against human SW-620 cells assessed as growth inhibition at 10 uM relative to control; outline: as §2
A498 = experiment: Antitumor activity against human A498 cells assessed as growth inhibition at 10 uM relative to control; outline: as §1
HT-29 = experiment: Antitumor activity against human HT-29 cells assessed as growth inhibition at 10 uM relative to control; outline: as §1
M14 = experiment: Antitumor activity against human M14 cells assessed as growth inhibition at 10 uM relative to control; outline: as §1
SF-295 = experiment: Antitumor activity against human SF-295 cells assessed as growth inhibition at 10 uM relative to control; outline: as §1
SK-OV-3 = experiment: Antitumor activity against human SK-OV-3 cells assessed as growth inhibition at 10 uM relative to control; outline: as §2
UACC-62 = experiment: Antitumor activity against human UACC-62 cells assessed as growth inhibition at 10 uM relative to control; outline: as §2
786-0 = experiment: Antitumor activity against human 786-0 cells assessed as growth inhibition at 10 uM relative to control; outline: as §1
RXF 393 = experiment: Antitumor activity against human RXF 393 cells assessed as growth inhibition at 10 uM relative to control; outline: as §1
U-251 = experiment: Antitumor activity against human U-251 cells assessed as growth inhibition at 10 uM relative to control; outline: as §2
BT-549 = experiment: Antitumor activity against human BT-549 cells assessed as growth inhibition at 10 uM relative to control; outline: as §1
SK-MEL-28 = experiment: Antitumor activity against human SK-MEL-28 cells assessed as growth inhibition at 10 uM relative to control; outline: as §2
HOP-92 = experiment: Antitumor activity against human HOP-92 cells assessed as growth inhibition at 10 uM relative to control; outline: as §1
LOX IMVI = experiment: Antitumor activity against human LOX IMVI cells assessed as growth inhibition at 10 uM relative to control; outline: as §1
HCT-116 = experiment: Antitumor activity against human HCT-116 cells assessed as growth inhibition at 10 uM relative to control; outline: as §1
SK-MEL-2 = experiment: Antitumor activity against human SK-MEL-2 cells assessed as growth inhibition at 10 uM relative to control; outline: as §1
HCT-15 = experiment: Antitumor activity against human HCT-15 cells assessed as growth inhibition at 10 uM relative to control; outline: as §1
MOLT-4 = experiment: Antitumor activity against human MOLT-4 cells assessed as growth inhibition at 10 uM relative to control; outline: as §1
MDA-MB-435 = experiment: Antitumor activity against human MDA-MB-435 cells assessed as growth inhibition at 10 uM relative to control; outline: as §1
OVCAR-3 = experiment: Antitumor activity against human OVCAR-3 cells assessed as growth inhibition at 10 uM relative to control; outline: as §1
MDA-MB-468 = experiment: Antitumor activity against human MDA-MB-468 cells assessed as growth inhibition at 10 uM relative to control; outline: as §1
HL-60 = experiment: Antitumor activity against human HL-60 cells assessed as growth inhibition at 10 uM relative to control; outline: as §1
SF-539 = experiment: Antitumor activity against human SF-539 cells assessed as growth inhibition at 10 uM relative to control; outline: as §1
T47D = experiment: Antitumor activity against human T47D cells assessed as growth inhibition at 10 uM relative to control; outline: as §2
SN12C = experiment: Antitumor activity against human SN12C cells assessed as growth inhibition at 10 uM relative to control; outline: as §2
OVCAR-8 = experiment: Antitumor activity against human OVCAR-8 cells assessed as growth inhibition at 10 uM relative to control; outline: as §1
HOP-62 = experiment: Antitumor activity against human HOP-62 cells assessed as growth inhibition at 10 uM relative to control; outline: as §1

N#Cc1c(-c2ccc(Cl)cc2)[nH]c(=S)[nH]c1=O
inhibition of growth at 10 µM (SF-268): < 1% | inhibition of growth at 10 µM (NCI-H522): < 1% | inhibition of growth at 10 µM (COLO 205): < 1% | inhibition of growth at 10 µM (NCI-H322M): < 1% | inhibition of growth at 10 µM (IGROV-1): < 1% | inhibition of growth at 10 µM (DU-145): < 1% | inhibition of growth at 10 µM (ACHN): < 1% | inhibition of growth at 10 µM (NCI-H226): < 1% | inhibition of growth at 10 µM (UACC-257): < 1% | inhibition of growth at 10 µM (KM12): < 1% | inhibition of growth at 10 µM (CAKI-1): < 1% | inhibition of growth at 10 µM (NCI-H460): < 1% | inhibition of growth at 10 µM (OVCAR-4): < 1% | inhibition of growth at 10 µM (UO-31): 10.2% | inhibition of growth at 10 µM (SNB-75): 14.7% | inhibition of growth at 10 µM (PC-3): < 1% | inhibition of growth at 10 µM (MDA-MB-231): < 1% | inhibition of growth at 10 µM (SK-MEL-5): < 1% | inhibition of growth at 10 µM (EKVX): < 1% | inhibition of growth at 10 µM (SW-620): < 1% | inhibition of growth at 10 µM (A498): < 1% | inhibition of growth at 10 µM (HT-29): < 1% | inhibition of growth at 10 µM (M14): < 1% | inhibition of growth at 10 µM (SF-295): < 1% | inhibition of growth at 10 µM (SK-OV-3): < 1% | inhibition of growth at 10 µM (UACC-62): < 1% | inhibition of growth at 10 µM (786-0): < 1% | inhibition of growth at 10 µM (RXF 393): < 1% | inhibition of growth at 10 µM (U-251): < 1% | inhibition of growth at 10 µM (BT-549): < 1% | inhibition of growth at 10 µM (SK-MEL-28): < 1% | inhibition of growth at 10 µM (HOP-92): < 1% | inhibition of growth at 10 µM (LOX IMVI): < 1% | inhibition of growth at 10 µM (HCT-116): < 1% | inhibition of growth at 10 µM (SK-MEL-2): < 1% | inhibition of growth at 10 µM (HCT-15): < 1% | inhibition of growth at 10 µM (MOLT-4): < 1% | inhibition of growth at 10 µM (MDA-MB-435): < 1% | inhibition of growth at 10 µM (OVCAR-3): < 1% | inhibition of growth at 10 µM (MDA-MB-468): < 1% | inhibition of growth at 10 µM (HL-60): < 1% | inhibition of growth at 10 µM (SF-539): < 1% | inhibition of growth at 10 µM (T47D): < 1% | inhibition of growth at 10 µM (SN12C): < 1% | inhibition of growth at 10 µM (OVCAR-8): < 1% | inhibition of growth at 10 µM (HOP-62): < 1%

CSc1nc(-c2ccc(Cl)cc2)c(C#N)c(N2CCOCC2)n1
inhibition of growth at 10 µM (SF-268): 13.9% | inhibition of growth at 10 µM (NCI-H522): 30.2% | inhibition of growth at 10 µM (COLO 205): < 1% | inhibition of growth at 10 µM (NCI-H322M): < 1% | inhibition of growth at 10 µM (IGROV-1): 11.8% | inhibition of growth at 10 µM (DU-145): < 1% | inhibition of growth at 10 µM (ACHN): < 1% | inhibition of growth at 10 µM (NCI-H226): 17.5% | inhibition of growth at 10 µM (UACC-257): < 1% | inhibition of growth at 10 µM (KM12): < 1% | inhibition of growth at 10 µM (CAKI-1): 13.7% | inhibition of growth at 10 µM (NCI-H460): < 1% | inhibition of growth at 10 µM (OVCAR-4): 18.2% | inhibition of growth at 10 µM (UO-31): 27.1% | inhibition of growth at 10 µM (SNB-75): 47.8% | inhibition of growth at 10 µM (PC-3): < 1% | inhibition of growth at 10 µM (MDA-MB-231): < 1% | inhibition of growth at 10 µM (SK-MEL-5): < 1% | inhibition of growth at 10 µM (EKVX): 15.1% | inhibition of growth at 10 µM (SW-620): < 1% | inhibition of growth at 10 µM (A498): 54.3% | inhibition of growth at 10 µM (HT-29): 15.3% | inhibition of growth at 10 µM (M14): < 1% | inhibition of growth at 10 µM (SF-295): < 1% | inhibition of growth at 10 µM (SK-OV-3): 11% | inhibition of growth at 10 µM (UACC-62): < 1% | inhibition of growth at 10 µM (786-0): 11% | inhibition of growth at 10 µM (RXF 393): < 1% | inhibition of growth at 10 µM (U-251): < 1% | inhibition of growth at 10 µM (BT-549): 21.8% | inhibition of growth at 10 µM (SK-MEL-28): < 1% | inhibition of growth at 10 µM (HOP-92): 21.1% | inhibition of growth at 10 µM (LOX IMVI): < 1% | inhibition of growth at 10 µM (HCT-116): < 1% | inhibition of growth at 10 µM (SK-MEL-2): < 1% | inhibition of growth at 10 µM (HCT-15): < 1% | inhibition of growth at 10 µM (MOLT-4): < 1% | inhibition of growth at 10 µM (MDA-MB-435): < 1% | inhibition of growth at 10 µM (OVCAR-3): < 1% | inhibition of growth at 10 µM (MDA-MB-468): < 1% | inhibition of growth at 10 µM (HL-60): < 1% | inhibition of growth at 10 µM (SF-539): < 1% | inhibition of growth at 10 µM (T47D): 33% | inhibition of growth at 10 µM (SN12C): < 1% | inhibition of growth at 10 µM (OVCAR-8): < 1% | inhibition of growth at 10 µM (HOP-62): 15.7%
